Assay [1] deals with Fusarium verticillioides. Put plainly: Antifungal activity against Fusarium moniliforme MTCC 156 after 24 to 48 hrs by agar diffusion method. The assay is classed as functional. As to conditions: for MIC: Fusarium verticillioides, MTCC 156. In a few lines:
(§1)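 Fungi grown on potato dextrose agar slants at 27 ± 0.2 °C for 24–48 h until sporulation. Spores suspended in sterile water with 1% Tween-80 and counted by haemocytometer (10⁶ CFU/mL). 0.1 mL spread on 2% agar PDA plates and held at 27 °C for 12 h. Wells then received 0.1 mL of compound at graded concentrations for MIC. Plates refrigerated 20 min for diffusion, then incubated at 27 ± 0.2 °C for […]. Zone read in mm. 1% DMSO used as control.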

Assay [2] relates to Salmonella enterica. The assay can be described thus: Antibacterial activity against Salmonella typhi MTCC 98 after 24 hrs by agar diffusion method. In kind it is functional, Salmonella enterica subsp. enterica serovar Typhi. As to conditions: for MIC: Salmonella enterica, MTCC 98, 24 h. In a few lines: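 NCCLS agar diffusion. Strain kept on nutrient agar slant at 37 ± 0.5 °C for 24 h. Nutrient agar plates seeded with 0.1 mL of a 10⁵ CFU/mL suspension in sterile 0.85% saline. Plates incubated at 37 ± 0.5 °C for 24 h. Read-out: zone of inhibition (mm) and MIC.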

For assay [3], the system named is Trichoderma viride. The assay can be described thus: Antifungal activity against Trichoderma viride MTCC 167 after 24 to 48 hrs by agar diffusion method. In kind it is functional. Conditions: for MIC: Trichoderma viride, MTCC 167. In short, it runs like this: as §1
Assay [4] has as its system Penicillium chrysogenum. Put plainly: Antifungal activity against Penicillium chrysogenum MTCC 160 after 24 to 48 hrs by agar diffusion method. Conditions: for MIC: Penicillium chrysogenum, MTCC 160. In kind it is functional. In a few lines: as §1
Assay [5] has as its system Staphylococcus aureus. Put plainly: Antibacterial activity against Staphylococcus aureus MTCC 96 after 24 hrs by agar diffusion method. The assay is classed as functional. Conditions: for MIC: Staphylococcus aureus, MTCC 96, 24 h. In short, it runs like this: (§2)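 Agar well diffusion following NCCLS. Bacteria kept on nutrient agar slants at 37 ± 0.5 °C for 24 h. Nutrient agar plates seeded with 0.1 mL of culture suspension in 0.85% sterile saline (10⁵ CFU/mL). Plates incubated at 37 ± 0.5 °C for 24 h. Zone of inhibition recorded in mm, and MIC noted. 1% DMSO used as control.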

For assay [6], the system named is Aspergillus niger. Put plainly: Antifungal activity against Aspergillus niger MTCC 281 after 24 to 48 hrs by agar diffusion method. In kind it is functional. Conditions: for MIC: Aspergillus niger, MTCC 281. In a few lines:
as §1

The test system of assay [7] is Escherichia coli. Put plainly: Antibacterial activity against Escherichia coli MTCC 2939 after 24 hrs by agar diffusion method. In kind it is functional. Conditions: for MIC: Escherichia coli, MTCC 2939, 24 h. In a few lines: as §2
Assay [8] has as its system Bacillus subtilis. Put plainly: Antibacterial activity against Bacillus subtilis MTCC 441 after 24 hrs by agar diffusion method. Conditions: for MIC: Bacillus subtilis, MTCC 441, 24 h. The assay is classed as functional. In a few lines:
as §2

The test system of assay [9] is Candida albicans. Put plainly: Antifungal activity against Candida albicans MTCC 183 after 24 to 48 hrs by agar diffusion method. The assay is classed as functional. As to conditions: for MIC: Candida albicans, MTCC 183. In short, it runs like this:
as §1

Values after ≈ are worked out from the molar mass of the structure shown. Where only a bound is given, the exact number is not on record here.

As to `CCCCc1nc(Cl)c(C2CC(c3cc(I)cc(I)c3O)=NN2c2nc(-c3ccc(Cl)cc3)cs2)[nH]1` (centres undefined), the “inhibition zone (IZ)” value in [1] is recorded as 16 mm; in assay [2] it was 18 mm; in [3], 20 mm; in assay [4] it was 16 mm; in assay [5], 16 mm; in assay [6] it was 19 mm. For the same molecule, the results for the “inhibition zone (IZ)” value in [7], in assay [8] and in assay [9] were 20 mm, 20 mm and 18 mm, respectively. The MIC in assay [1], in assay [2], in assay [3], in assay [4], in assay [5] and in assay [6] was 25 µg/mL (≈ 32.7 µM) throughout. Also, the MIC in assay [7], in [8] and in assay [9] was 25 µg/mL (≈ 32.7 µM) throughout.
With `CCCCc1nc(Cl)c(C2CC(c3cc(Cl)c(C)cc3O)=NN2c2nc(-c3ccc(Cl)cc3)cs2)[nH]1` (centres undefined), the “inhibition zone (IZ)” value in assay [1] came out at 11 mm; in [2] it was 9 mm; in [3], 14 mm; in assay [4], 13 mm; in assay [5], 12 mm; in [6], 12 mm. For the same molecule, the “inhibition zone (IZ)” value in assay [7] stood at 14 mm. The MIC in [1] is 50 µg/mL (≈ 89.1 µM); in assay [2], 50 µg/mL (≈ 89.1 µM); in assay [3] it was 25 µg/mL (≈ 44.6 µM); in [4], 25 µg/mL (≈ 44.6 µM); in [5] it was 50 µg/mL (≈ 89.1 µM); in assay [6] it was 50 µg/mL (≈ 89.1 µM). The MIC in assay [7] was 50 µg/mL (≈ 89.1 µM); in [8], greater than 100 µg/mL; in assay [9], greater than 100 µg/mL.
In the case of `CCCCc1nc(Cl)c(C2CC(c3cc(Br)cc(Br)c3O)=NN2c2nc(-c3ccc(Cl)cc3)cs2)[nH]1` (centres undefined), the “inhibition zone (IZ)” value is 14 mm in [1]; 19 mm in assay [2]; 18 mm in [3]; 18 mm in assay [4]; 18 mm in assay [5]; 20 mm in assay [6]. In addition, the “inhibition zone (IZ)” value in [7] is recorded as 22 mm; in assay [8] it was 21 mm; in [9] it was 20 mm. Besides, the MIC in assay [1], in assay [2], in assay [3], in assay [4], in assay [5] and in assay [6] was 25 µg/mL (≈ 37.3 µM) throughout. In addition, the MIC in assay [7], in assay [8] and in assay [9] was 25 µg/mL (≈ 37.3 µM) in each case.
As for `CCCCc1nc(Cl)c(C2CC(c3ccccc3O)=NN2c2nc(-c3ccc(Cl)cc3)cs2)[nH]1` (centres undefined), the “inhibition zone (IZ)” value in [1] is 13 mm; in [2], 10 mm; in assay [3] it was 16 mm; in [4] it was 14 mm; in assay [5] it was 13 mm; in assay [6], 14 mm. In addition, the “inhibition zone (IZ)” value is 15 mm in assay [7], 16 mm in [8] and 15 mm in assay [9]. For the same molecule, the MIC was found to be 25 µg/mL (≈ 48.8 µM) in [1]; 50 µg/mL (≈ 97.6 µM) in [2]; 25 µg/mL (≈ 48.8 µM) in [3]; 25 µg/mL (≈ 48.8 µM) in assay [4]; 50 µg/mL (≈ 97.6 µM) in assay [5]; 25 µg/mL (≈ 48.8 µM) in assay [6]. The figures for the minimum inhibitory concentration (MIC) in assay [7], in assay [8] and in assay [9] were 50 µg/mL (≈ 97.6 µM), 50 µg/mL (≈ 97.6 µM) and 25 µg/mL (≈ 48.8 µM), respectively.
Regarding `CCCCc1nc(Cl)c(C2CC(c3cc(Cl)c(C)c(Br)c3O)=NN2c2nc(-c3ccc(Cl)cc3)cs2)[nH]1` (centres undefined), the “inhibition zone (IZ)” value in assay [1] is 15 mm; in assay [2] it was 12 mm; in [3], 16 mm; in assay [4], 9 mm; in assay [5], 11 mm; in assay [6], 15 mm. Further, the “inhibition zone (IZ)” value amounted to 15 mm in [7], 18 mm in [8] and 12 mm in assay [9]. In addition, the MIC in assay [1] was 25 µg/mL (≈ 39.1 µM); in assay [2] it was 50 µg/mL (≈ 78.1 µM); in assay [3], 50 µg/mL (≈ 78.1 µM); in [4], 50 µg/mL (≈ 78.1 µM); in assay [5], 50 µg/mL (≈ 78.1 µM); in [6] it was 25 µg/mL (≈ 39.1 µM). Further, the results for the MIC in assay [7], in assay [8] and in assay [9] were 25 µg/mL (≈ 39.1 µM), 25 µg/mL (≈ 39.1 µM) and 50 µg/mL (≈ 78.1 µM), respectively.
As to `CCCCc1nc(Cl)c(C2CC(c3cc(Cl)cc(Cl)c3O)=NN2c2nc(-c3ccc(Cl)cc3)cs2)[nH]1` (centres undefined), the “inhibition zone (IZ)” value in assay [1] turned out to be 15 mm; in [2], 18 mm; in assay [3], 18 mm; in [4], 18 mm; in [5] it was 16 mm; in assay [6], 19 mm. For the same molecule, the “inhibition zone (IZ)” value stood at 21 mm in assay [7], 22 mm in assay [8] and 16 mm in assay [9]. The MIC in assay [1], in [2], in [3], in assay [4], in assay [5] and in assay [6] was 25 µg/mL (≈ 43 µM) each time. Also, the MIC in assay [7], in [8] and in assay [9] was 25 µg/mL (≈ 43 µM) in each case.
For the molecule `CCCCc1nc(Cl)c(C2CC(c3ccc(OC)cc3)=NN2c2nc(-c3ccc(Cl)cc3)cs2)[nH]1` (centres undefined), the “inhibition zone (IZ)” value is listed as 12 mm in assay [1]; 14 mm in [2]; 14 mm in [3]; 12 mm in assay [4]; 18 mm in assay [5]; 16 mm in [6]. Also, the “inhibition zone (IZ)” value in assay [7] is given as 16 mm; in [8] it was 16 mm; in [9], 14 mm. In addition, the MIC in [1] was 25 µg/mL (≈ 47.5 µM); in [2], 50 µg/mL (≈ 95 µM); in assay [3] it was 25 µg/mL (≈ 47.5 µM); in [4], 50 µg/mL (≈ 95 µM); in assay [5] it was 25 µg/mL (≈ 47.5 µM); in assay [6] it was 25 µg/mL (≈ 47.5 µM). For the same molecule, the MIC in assay [7], in [8] and in assay [9] was 25 µg/mL (≈ 47.5 µM) each time.

The values above are taken from ChEMBL document CHEMBL1156256, “Poly(ethylene glycol) (PEG-400) as an alternative reaction solvent for the synthesis of some new 1-(4-(4'-chlorophenyl)-2-thiazolyl)-3-aryl-5-(2-butyl-4-chloro-1H-imidazol-5yl)-2-pyrazolines and their in vitro antimicrobial evaluation” (2010).
